ChEMBL document CHEMBL3352234, “Discovery of furan-2-carbohydrazides as orally active glucagon receptor antagonists” (Bioorg Med Chem Lett, 2014)
Active and inactive are the calls of the source. The rule behind the calls is not given here.

Tests used:
Glucagon receptor [1] = molecular target: T1, Glucagon receptor (Rattus norvegicus, UniProt P30082); test: Displacement of [125I]glucagon from glucagon receptor in rat hepatocyte membranes after 30 mins by gamma-counting; assay type: cell membranes
T1 sequence (P30082 whole entry): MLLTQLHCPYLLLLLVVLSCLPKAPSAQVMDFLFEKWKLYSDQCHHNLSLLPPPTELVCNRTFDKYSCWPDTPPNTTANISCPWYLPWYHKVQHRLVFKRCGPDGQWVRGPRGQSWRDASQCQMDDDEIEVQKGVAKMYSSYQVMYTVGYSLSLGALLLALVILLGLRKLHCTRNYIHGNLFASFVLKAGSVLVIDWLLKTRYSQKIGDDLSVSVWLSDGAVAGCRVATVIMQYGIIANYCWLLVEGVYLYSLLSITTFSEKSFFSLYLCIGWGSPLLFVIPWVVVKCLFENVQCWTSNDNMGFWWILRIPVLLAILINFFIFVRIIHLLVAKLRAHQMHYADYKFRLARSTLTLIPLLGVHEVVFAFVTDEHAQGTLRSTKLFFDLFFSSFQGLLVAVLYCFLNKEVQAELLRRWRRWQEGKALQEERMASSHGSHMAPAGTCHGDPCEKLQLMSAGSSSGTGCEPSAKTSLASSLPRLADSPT
Method in brief: (§1)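 Rat liver was homogenized in 20 volumes of 50 mM Tris–HCl (pH 7.2) and the membrane pellet collected by two 30,000g spins of 15 min each. Membranes were resuspended in Tris–HCl pH 7.2 with 1 mg/mL BSA and 0.1 mg/mL bacitracin. Incubation was with [125I]glucagon (final 50 pM) at 25 °C for 30 min, then filtration onto PEI-treated GF/C filters and gamma counting. Inhibition is relative to binding without compound, after subtracting nonspecific binding with excess glucagon. Run in duplicate.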

[2] = molecular target: Glucagon receptor (Rattus norvegicus) (UniProt P30082); test: Displacement of [125I]glucagon from glucagon receptor in rat hepatocyte membranes at 10 uM after 30 mins by gamma-counting; assay type: cell membranes; method in brief: as §1
Sequence of Glucagon receptor (Rattus norvegicus) (P30082 whole entry): as above

Rattus norvegicus [3] = test: Inhibition of glucagon-induced glucose elevation in rat at 30 mg/kg, po administered 30 mins prior challenge measured up to 6 hrs; assay type: functional, organism-based; design: dose 30 mg/kg
Method in brief: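 Normal rats were dosed orally 30 min before an intravenous glucagon challenge, with blood sampled afterwards for glucose. Values are mean ± SEM, n = 6 per group; Dunnett multiple comparison test.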

[4] = Inhibition of glucagon-induced glucagon receptor-mediated cAMP production in dog hepatocytes after 15 mins by cAMP dynamic2 assay; assay type: cell-based; conditions: Canis lupus familiaris, Hepatocyte, 0.25 h
Method in brief: (§2)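 Hepatocytes were suspended in HCM medium, seeded on collagen-coated wells and incubated for 5 h. Compound in DMEM with 20 mM HEPES, 0.1% BSA and 0.5 mM IBMX was preincubated for 15 min at room temperature. Glucagon was then added for 5 min at room temperature. Cells were lysed with 0.5 M HCl for 10 min and neutralized with Tris–HCl pH 8.0. Supernatant cAMP was quantified with the cAMP dynamic2 kit.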

Rattus norvegicus [5] = test: Inhibition of glucagon-induced glucose elevation in normal rat at 30 mg/kg, po administered 30 mins prior challenge measured up to 6 hrs
[6] = molecular target: Glucagon-like peptide 1 receptor (Homo sapiens, UniProt P43220); test: Inhibition of GLP-1R (unknown origin)
Sequence of Glucagon-like peptide 1 receptor (P43220 whole entry): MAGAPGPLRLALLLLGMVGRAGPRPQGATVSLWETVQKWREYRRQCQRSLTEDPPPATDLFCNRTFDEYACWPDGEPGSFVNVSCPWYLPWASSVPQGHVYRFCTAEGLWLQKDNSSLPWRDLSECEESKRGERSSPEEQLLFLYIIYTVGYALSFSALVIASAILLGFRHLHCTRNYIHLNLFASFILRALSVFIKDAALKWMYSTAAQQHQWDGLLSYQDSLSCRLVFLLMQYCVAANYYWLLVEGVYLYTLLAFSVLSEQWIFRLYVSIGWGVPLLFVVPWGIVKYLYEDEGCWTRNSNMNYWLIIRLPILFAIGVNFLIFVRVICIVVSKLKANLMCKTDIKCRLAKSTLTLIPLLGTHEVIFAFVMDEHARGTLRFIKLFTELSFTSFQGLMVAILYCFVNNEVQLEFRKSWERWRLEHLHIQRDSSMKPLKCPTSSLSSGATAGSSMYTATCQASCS

[7] = Half life in rat at 1 mg/kg, po; assay type: ADME, organism-based; design: dose 1 mg/kg, route oral; conditions: in vivo
Rattus norvegicus [8] = test: Volume of distribution at steady state in rat at 1 mg/kg, iv; assay type: ADME, organism-based; design: dose 1 mg/kg, route intravenous; conditions: in vivo
[9] = Oral bioavailability in rat at 1 mg/kg; assay type: ADME, organism-based; conditions: in vivo
Rattus norvegicus [10] = test: Half life in rat at 1 mg/kg, iv; assay type: ADME, organism-based; design: dose 1 mg/kg, route intravenous; conditions: in vivo
Glucagon receptor [11] = molecular target: T1, Glucagon receptor; test: Inhibition of glucagon-induced glucagon receptor-mediated cAMP production in rat hepatocytes after 15 mins by cAMP dynamic2 assay; assay type: functional, cell-based, Hepatocyte; method in brief: as §2
Glucagon receptor [12] = molecular target: Glucagon receptor (Homo sapiens, UniProt P47871); test: Inhibition of glucagon-induced glucagon receptor-mediated cAMP production in human hepatocytes after 15 mins by cAMP dynamic2 assay; assay type: functional, cell-based, Hepatocyte; method in brief: as §2
Sequence of Glucagon receptor (Homo sapiens, UniProt P47871) (P47871 whole entry): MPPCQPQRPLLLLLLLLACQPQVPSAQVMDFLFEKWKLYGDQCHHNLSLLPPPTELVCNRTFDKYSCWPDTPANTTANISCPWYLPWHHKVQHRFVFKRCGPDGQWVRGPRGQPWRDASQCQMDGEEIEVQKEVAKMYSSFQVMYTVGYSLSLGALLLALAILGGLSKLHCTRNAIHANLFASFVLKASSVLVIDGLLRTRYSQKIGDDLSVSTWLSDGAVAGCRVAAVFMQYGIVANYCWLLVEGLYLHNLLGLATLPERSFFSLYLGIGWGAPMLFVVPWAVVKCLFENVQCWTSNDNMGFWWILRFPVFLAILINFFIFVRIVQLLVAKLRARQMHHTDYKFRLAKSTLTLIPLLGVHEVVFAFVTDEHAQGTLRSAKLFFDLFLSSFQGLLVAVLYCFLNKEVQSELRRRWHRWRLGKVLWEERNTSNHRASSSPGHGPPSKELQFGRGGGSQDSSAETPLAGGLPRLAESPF

[13] = molecular target: Voltage-gated inwardly rectifying potassium channel KCNH2 (Homo sapiens, UniProt Q12809); test: Inhibition of human ERG
Sequence of Voltage-gated inwardly rectifying potassium channel KCNH2 (Q12809 whole entry): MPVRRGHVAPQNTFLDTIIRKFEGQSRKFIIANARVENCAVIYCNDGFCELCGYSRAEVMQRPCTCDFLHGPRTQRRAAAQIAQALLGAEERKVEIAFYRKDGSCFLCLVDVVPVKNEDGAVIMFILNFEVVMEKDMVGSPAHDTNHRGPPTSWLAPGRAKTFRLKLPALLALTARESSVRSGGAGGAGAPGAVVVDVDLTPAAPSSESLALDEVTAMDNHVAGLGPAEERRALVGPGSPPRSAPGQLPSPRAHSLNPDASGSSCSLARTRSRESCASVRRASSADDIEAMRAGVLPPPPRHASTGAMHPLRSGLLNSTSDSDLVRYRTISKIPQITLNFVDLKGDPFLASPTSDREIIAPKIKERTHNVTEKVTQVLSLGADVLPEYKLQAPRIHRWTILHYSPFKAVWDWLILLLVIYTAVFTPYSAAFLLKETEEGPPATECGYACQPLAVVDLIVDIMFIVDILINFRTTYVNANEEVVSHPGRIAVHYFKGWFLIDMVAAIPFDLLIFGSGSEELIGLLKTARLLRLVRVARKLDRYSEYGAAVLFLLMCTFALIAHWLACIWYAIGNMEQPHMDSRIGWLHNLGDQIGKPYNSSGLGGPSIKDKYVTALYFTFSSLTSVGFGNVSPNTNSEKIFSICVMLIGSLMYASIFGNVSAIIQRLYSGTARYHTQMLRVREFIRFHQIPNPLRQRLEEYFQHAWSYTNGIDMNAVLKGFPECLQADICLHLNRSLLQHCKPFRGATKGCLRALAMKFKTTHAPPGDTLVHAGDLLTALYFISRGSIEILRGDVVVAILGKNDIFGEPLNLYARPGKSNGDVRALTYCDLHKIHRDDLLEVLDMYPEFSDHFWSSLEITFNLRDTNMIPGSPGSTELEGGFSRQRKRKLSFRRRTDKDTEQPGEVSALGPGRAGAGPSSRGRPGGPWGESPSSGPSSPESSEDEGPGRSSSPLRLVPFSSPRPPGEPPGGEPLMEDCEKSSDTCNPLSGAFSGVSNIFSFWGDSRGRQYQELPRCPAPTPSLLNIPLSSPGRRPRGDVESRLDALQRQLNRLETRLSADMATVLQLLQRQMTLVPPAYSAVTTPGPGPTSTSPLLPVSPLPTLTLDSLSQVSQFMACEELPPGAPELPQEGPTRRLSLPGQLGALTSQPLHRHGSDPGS

[14] = Cmax in rat at 1 mg/kg, po; assay type: ADME, organism-based; design: dose 1 mg/kg, route oral; conditions: in vivo
[15] = Inhibition of sodium channel site 2 (unknown origin); design: species or system Homo sapiens

Structure (SMILES)	IC50 (Glucagon receptor [1])	inhibition [2]	further results
O=C(NNC(=O)c1occ(-c2ccccc2)c1-c1ccccc1)c1ccoc1		73%	
CCCCCc1ccc(-c2ccoc2C(=O)NNC(=O)c2ccc(O)c([N+](=O)[O-])c2)cc1			inhibition (Rattus norvegicus [3]): Active; IC50 [4]: 183 nM; inhibition (Rattus norvegicus [5]): Active; IC50 [6]: > 1000 nM; half-life [7]: 6.1 h; Vdss (Rattus norvegicus [8]): 0.59 L/kg; bioavailability [9]: 37%; t1/2 (Rattus norvegicus [10]): 5.9 h; IC50 (Glucagon receptor [11]): 5.3 nM; IC50 (Glucagon receptor [12]): 292 nM; IC50 [13]: > 1000 nM; Cmax [14]: 411 ng/mL; IC50 [15]: > 1000 nM
O=C(NNC(=O)c1occ(-c2ccccc2)c1-c1ccccc1)c1ccc(O)c(-c2ccccc2)c1	> 10000 nM		
O=C(NNC(=O)c1occ(-c2ccccc2)c1-c1ccccc1)c1ccccc1		42%	
O=C(NNC(=O)c1occ(-c2ccccc2)c1-c1ccccc1)c1ccco1		50%	
O=C(NNC(=O)c1occ(-c2ccccc2)c1-c1ccccc1)c1cccc(O)c1		21%	
O=C(NNC(=O)c1occ(-c2ccccc2)c1-c1ccccc1)c1ccc(O)cc1	9500 nM	65%	
O=C(O)c1ccc(C(=O)NNC(=O)c2occ(-c3ccccc3)c2-c2ccccc2)cc1		61%	
COc1ccc(C(=O)NNC(=O)c2occ(-c3ccccc3)c2-c2ccccc2)cc1		inactive	
O=C(NNC(=O)c1cc(-c2ccccc2)co1)c1ccoc1		6%	

Continued, in another order:

IC50 (Glucagon receptor [1])	inhibition [2]	Structure (SMILES)	further results
9500 nM		COc1cc(C(=O)NNC(=O)c2occ(-c3ccccc3)c2-c2ccccc2)ccc1O	
87 nM		O=C(NNC(=O)c1occ(-c2ccccc2)c1-c1ccccc1)c1ccc(O)c([N+](=O)[O-])c1	
430 nM		O=C(NNC(=O)c1occ(-c2ccccc2)c1-c1ccccc1)c1ccc(O)c(Cl)c1	
1400 nM		O=C(NNC(=O)c1occ(-c2ccccc2)c1-c1ccccc1)c1ccc(O)c(F)c1	
270 nM		O=C(NNC(=O)c1occ(-c2ccccc2)c1-c1ccccc1)c1ccc(O)c(Br)c1	
	57%	O=C(NNC(=O)c1occ(-c2ccccc2)c1-c1ccccc1)c1ccc(O)c(O)c1	
970 nM		O=C(NNC(=O)c1occ(-c2ccccc2)c1-c1ccccc1)c1ccc(O)nc1	
